Hits are enriched below; roughly 6.4% of the tested compounds scored in any of these assays.
TbMetRS inhib: Trypanosoma brucei MetRS inhibition; purified T. brucei MetRS, ATP depletion, Kinase-Glo luminescence; inhibition, % at 11.9 µM; actives 0.4% (n = 360,000);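 active means inhibition above a per-plate cutoff of the control wells' mean inhibition plus 3 SD, cut at about 5.5% in these data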
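Material – parasite MetRS enzyme · Medium – HEPES-MgCl2-KCl buffer plus DTT, spermine, BSA, pyrophosphatase · Reagent – ATP, methionine and E. coli bulk tRNA substrates · Times – 15 min enzyme-compound preincubation, 2 h reaction, 10 min detection, 25 °C · Measured by – luminescence of leftover ATP · Evaluation – percent inhibition relative to median high and low control wells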
NR3A LBD binder: modulators (binders) of human NR3A ligand-binding domain. NR3A LBD differential scanning fluorimetry, Tm shift; 0% = protein alone, 100% = glycine-bound protein. Tm shift relative to glycine control, % at 25 µM. actives 2.5% (n = 340,000). AID 1259313;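 active means melting temperature shift of at least 10% of the positive control shift, at one fixed dose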
MPTP block: inhibitors of mitochondrial permeability transition pore | actives 1.4% (n = 360,000) | isolated mouse mitochondria, Ca2+ swelling absorbance, 30 min | AID 602449 | inhibition, % at 10 µM;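 active means inhibition of 50% or more, scaled per plate between neutral and stimulator controls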
CHOP inhibitor: inhibitors of CHOP induction in ER stress response | CHO-K1 CHOP-promoter luciferase, tunicamycin-induced, 15-18 h | inhibition, % at 10 µM | actives 3.8% (n = 220,000) | AID 2732;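 active means compounds that reduced the stress-induced luciferase reporter signal by more than about 70% of percent inhibition, limit read from the data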
EBV gp42 block: blocks Epstein-Barr virus glycoprotein 42 binding. Fluorescence polarization binding assay, mP read-out. inhibition, % (tested at 21.74 µM). actives 0.42% (n = 220,000). AID 1085; in the data active means inhibition above about 50%
Target sequence (Q1HVG2 whole entry, looked up): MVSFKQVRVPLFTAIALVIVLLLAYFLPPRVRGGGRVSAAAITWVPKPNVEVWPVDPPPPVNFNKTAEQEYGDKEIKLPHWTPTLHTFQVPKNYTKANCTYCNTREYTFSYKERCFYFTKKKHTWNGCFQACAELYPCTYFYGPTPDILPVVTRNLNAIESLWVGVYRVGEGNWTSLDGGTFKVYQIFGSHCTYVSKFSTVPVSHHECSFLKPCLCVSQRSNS
WT yeast gro inh: growth inhibition of WT yeast, mitochondrial fusion screen; mitochondrial fusion phenotypic screen, WT strain; inhibition, % at 10 µM; actives 2.1% (n = 190,000); in the data active means inhibition above about 58%; tested in S. cerevisiae
Large screens that a line does not name were inactive.

Cc1ccc2c(c1)C(=O)C(=O)N2CCCOc1ccccc1C	none
O=[N+]([O-])c1ccc(/C=N/Nc2nc(N3CCCCC3)nc(N3CCCCC3)n2)cc1	none
C=CCn1c(CSc2ccccc2[N+](=O)[O-])n[nH]c1=S	none (no result: NR3A LBD binder, CHOP inhibitor, EBV gp42 block, WT yeast gro inh)
CCOC(=O)N1CCN(C(=O)c2cc(COc3ccc4ncccc4c3)on2)CC1	none
COc1ccc(Nc2nnc(SCC(=O)Nc3cc(C)on3)s2)cc1	CHOP inhibitor 85
CCC(C)NC(=O)C1CCN(S(=O)(=O)c2ccc3[nH]c(=O)ccc3c2)CC1 (stereo not given)	none (no result: CHOP inhibitor, EBV gp42 block, WT yeast gro inh)
O=C(Cc1ccc(Cl)cc1)Nc1ccccc1N1CCOCC1	none
CCCCC1=CC2=C(c3ccco3)C(=O)C(C)(OC(=O)c3ccc(OC)cc3)C(=O)C2=CN1Cc1ccc(OC)cc1 (stereo not given)	none (no result: TbMetRS inhib, NR3A LBD binder, MPTP block, WT yeast gro inh)
CC(C)NC(=O)c1ccc2c(=O)n(C3CCCC3)c(=S)[nH]c2c1	none
CC(C)c1cccc(-c2ccc3c(c2)S(=O)(=O)c2cccc(C(=O)O)c2C3=O)c1	NR3A LBD binder 24.2 (no result: CHOP inhibitor, EBV gp42 block, WT yeast gro inh)
COC(=O)c1cc([N+](=O)[O-])c(-n2ccnc2)c([N+](=O)[O-])c1	CHOP inhibitor 90
O=C(CNc1cccc2ccccc12)N/N=C/c1ccc([N+](=O)[O-])o1	none
Cc1ccc(CNC(=O)C2CCN(S(=O)(=O)c3ccc4c(c3)CC(C)N4C(=O)C3CC3)CC2)cc1 (stereo not given)	none (no result: CHOP inhibitor, EBV gp42 block, WT yeast gro inh)
N#C/C(=C\C=C\c1ccccc1[N+](=O)[O-])C(=O)NC1CCCCC1	none
CCC1(C)Cc2ccccc2-c2nc(NN)[nH]c(=O)c21 (stereo not given)	none (no result: CHOP inhibitor, EBV gp42 block, WT yeast gro inh)
COc1ccc(-c2nc(-c3ccccc3)[nH]c(=O)c2C#N)cc1	WT yeast gro inh 80
O=C(CCN1C(=O)/C(=C/c2ccc(F)cc2)SC1=S)NNC(=O)c1cccnc1	none
O=C(CSc1nncc2ccccc12)Nc1cccc(C(=O)O)c1	none (no result: WT yeast gro inh)
COc1ccc(Cn2c(-c3ccco3)nc3oc4cc(OC)ccc4c(=O)c3c2=O)cc1	CHOP inhibitor 92
O=C(OCC(=O)N1CCN(S(=O)(=O)c2ccc(Cl)cc2)CC1)c1cc(Br)ccc1O	none (no result: CHOP inhibitor, EBV gp42 block, WT yeast gro inh)
O=C(O)c1ccc(C=C(c2nc3ccccc3s2)c2nc3ccccc3s2)cc1	WT yeast gro inh 74.5
Cc1cc2ccccc2cc1C(=O)c1ccccc1	none (no result: CHOP inhibitor, EBV gp42 block, WT yeast gro inh)
COc1cc(NC(=O)C/C(C)=N/NC(=O)Cc2ccccc2)c(OC)cc1Cl	none
COC(=O)C1CCN(CCCOc2ccc(CN3CCN(c4ccc([N+](=O)[O-])cc4)CC3)cc2)CC1	none
CC1(C(=O)Nc2ccc(Cl)c(Cl)c2)CCN1Cc1ccccc1OC(F)F (stereo not given)	none (no result: NR3A LBD binder, CHOP inhibitor, EBV gp42 block, WT yeast gro inh)
CCCCCn1nc(-c2ccccc2)c2nc3ccccc3nc21	EBV gp42 block 161
CCCCCn1c(N2CCC(Cc3ccccc3)CC2)nc2c1c(=O)[nH]c(=O)n2C	WT yeast gro inh 88 (no result: CHOP inhibitor, EBV gp42 block)
Cn1c(NCc2ccco2)nc2c1c(=O)n(Cc1ccc(Cl)cc1Cl)c(=O)n2C	CHOP inhibitor 88.3
CCOc1ccc(CNC(=S)NCc2ccc(OCC)cc2)cc1	none
O=c1[nH]c(C2CCN(S(=O)(=O)c3ccc(S(=O)(=O)NC4CC4)cc3)CC2)nc2c1nnn2Cc1ccc(F)cc1	NR3A LBD binder 10 (no result: CHOP inhibitor, EBV gp42 block, WT yeast gro inh)
O=C(CN(Cc1ccc(Br)cc1)S(=O)(=O)c1ccccc1)NCc1cccnc1	none (no result: CHOP inhibitor, EBV gp42 block, WT yeast gro inh)
CCCCN(Cc1ccccc1)c1ncnc2nc[nH]c12	CHOP inhibitor 75
CCOC(=O)c1c(OCCO)noc1N	none
CCCCn1c(N)c(Sc2ccc([N+](=O)[O-])cc2)c(=O)[nH]c1=O	none (no result: CHOP inhibitor, EBV gp42 block, WT yeast gro inh)
COC(=O)Cn1cnc2sc3c(c2c1=O)CCCC3	none
Cc1ccc(C(=O)OCC(=O)c2c(N)n(C)c(=O)n(C)c2=O)cc1S(=O)(=O)N1CCCCC1	NR3A LBD binder 10
CC(C)Oc1ccc(-c2nn(-c3ccccc3)cc2/C=c2\sc3ncnn3c2=O)cc1	EBV gp42 block 74.5 (no result: TbMetRS inhib, NR3A LBD binder, MPTP block)
Oc1ccc(N2CCN(CC(O)c3ccccc3)CC2)cc1 (stereo not given)	NR3A LBD binder 32 (no result: CHOP inhibitor, EBV gp42 block, WT yeast gro inh)
O=C(CSc1nnnn1-c1ccc(Cl)cc1)N1CCc2ccccc2C1	WT yeast gro inh 81
O=C1[C@H](Cc2ccccc2)NCCCC[C@@H](c2ccc(Cl)cc2)N1Cc1ccc(Cl)cc1	none (no result: CHOP inhibitor, EBV gp42 block, WT yeast gro inh)
OC[C@@H]1CN(Cc2cccs2)C[C@H](n2cnc3c(N4CCN(c5ccccc5)CC4)ncnc32)O1	none (no result: NR3A LBD binder, CHOP inhibitor, EBV gp42 block, WT yeast gro inh)
CCCc1c(C(=O)N/N=C/C(C)=C/c2ccccc2)nnn1-c1nonc1N	NR3A LBD binder 33.5 (no result: CHOP inhibitor, EBV gp42 block, WT yeast gro inh)
c1coc(CNCCCN2CCOCC2)c1	none
O=Cc1cnc(N2CCCCC2)s1	EBV gp42 block 112
CC(C(=O)O)N(c1ccccc1Cl)S(C)(=O)=O (stereo not given)	none (no result: CHOP inhibitor, EBV gp42 block, WT yeast gro inh)
CCc1ccc(NC(=O)CSC2=C(C#N)C(c3ccco3)C3=C(CCCC3=O)N2)cc1 (stereo not given)	none
Cc1ccc(C)c(NC(=O)CC2Sc3ccccc3NC2=O)c1 (stereo not given)	none (no result: CHOP inhibitor, EBV gp42 block, WT yeast gro inh)
O=C(CN1C(=O)CCC1=O)Nc1nc(-c2nc3ccccc3s2)cs1	none
N#Cc1ncc(-c2ccc3c(c2)OCCOCCOCCOCCOCCO3)nc1C#N	CHOP inhibitor 105.5
COC(=O)c1ccc(NC(=O)N2CCOCC2)cc1	none
CCCCCOc1ccc2oc(=O)c3c(c2c1)CCCN3C(=O)CN1CCCC(C(=O)OCC)C1 (stereo not given)	WT yeast gro inh 80
Cc1ccc2nc(N(CCCN(C)C)C(=O)c3sc4ccccc4c3Cl)sc2c1	CHOP inhibitor 80, WT yeast gro inh 89
Cc1ccc(C)c(N(C(=O)c2csnn2)C(C(=O)NC2CCCC2)c2cccnc2)c1 (stereo not given)	none (no result: CHOP inhibitor, EBV gp42 block, WT yeast gro inh)
CC1CN(Cc2ccccc2)c2ccccc2NC1=S (stereo not given)	WT yeast gro inh 67
CN(C1=C(N2CCCCC2)C(=O)c2ccccc2C1=O)c1ccccc1	CHOP inhibitor 71.3, WT yeast gro inh 76.2
O=C(NCc1cccnc1)/C(=C\c1ccc(-c2ccc(Br)cc2)o1)S(=O)(=O)c1ccccc1	CHOP inhibitor 106
CCN(CC)c1nc(Nc2ccccc2)nc(Oc2ccc(=O)n(C)n2)n1	CHOP inhibitor 71
COc1ccc(/C=N/NC(N)=S)cc1OC(=O)c1cccc2ccccc12	WT yeast gro inh 61
COc1cccc(NC(=O)CN(C)C(=O)c2cc(-c3cccc(Br)c3)nc3ccccc23)c1	NR3A LBD binder 18 (no result: CHOP inhibitor, EBV gp42 block, WT yeast gro inh)
COc1ccc(Nc2nc3ccc(OC)cc3s2)cc1	NR3A LBD binder 28
COc1cccc(C(=O)Nc2ccc(C(=O)c3ccccc3)cc2)c1	none (no result: CHOP inhibitor, EBV gp42 block, WT yeast gro inh)
O=C(Nc1nnc(CSCc2ccccc2F)s1)c1cccc([N+](=O)[O-])c1	none
Cc1cccc(NC(=S)NC(=O)CCc2ccccc2)c1C	CHOP inhibitor 74.8
O=[N+]([O-])c1ccc(C[n+]2cccc3ccccc32)cc1	none
NC(=O)NC(CC(=O)NCc1ccc2c(c1)OCO2)c1ccccc1Cl (stereo not given)	none (no result: CHOP inhibitor, EBV gp42 block, WT yeast gro inh)
CCOc1ccc(CC(=O)NNC(=S)Nc2ccccc2)cc1Br	NR3A LBD binder 12.6
O=C(N/N=C/c1cccs1)c1cccc(NC(=O)c2ccccc2Cl)c1	none
O=C(CCn1nnc2ccccc2c1=O)N[C@@H](Cc1ccccc1)C(=O)O	none
